Measurements pooled from the literature.

Compound	tested on	test	system	conditions	measurement	result
C=C/C=C(\C)CC[C@@H]1C[C@@H](O)CC(=O)O1	Bacillus cereus	microbial growth, broth dilution	ATCC10876		MIC	128 µg/mL
O=C(O)c1cn(C2CC2)c2cc(N3CCNCC3)c(F)cc2c1=O	Salmonella enterica	microbial growth, broth dilution	TYPHIMURIUM		MIC	0.03 µM
CC(=O)OCC1=C(C(=O)O)N2C(=O)[C@@H](NC(=O)Cc3cccs3)[C@H]2SC1	Salmonella enterica	microbial growth, broth dilution	TYPHIMURIUM		MIC	< 127 µg/mL
C=CC(=O)NC1CCN(c2ncc3ncnc(Nc4ccc(Oc5ccc6c(c5)ncn6C)c(C)c4)c3n2)CC1	AU565	cell growth or viability			EC50	20.8 nM
COc1cc2c3c(n(CCCN4CCOCC4)c(=O)c2cc1OC)-c1nc2c(cc1C3=O)OCO2	RPMI-8226	cell growth or viability, MTS		72 h	IC50	905 nM
CC(C)C[C@@H]1NC(=O)[C@@H](N(C)C(=O)[C@H](CC2CCC2)NC(=O)[C@@H]2C[C@@H](F)CN2C(=O)C2(C(F)(F)F)CC(F)(F)C2)CCCCNC(=O)C2(CC2)NC(=O)[C@H](Cc2cc(Cl)ccc2Cl)N(C)C1=O	NCI-H69	cell growth or viability, MTT		5 days	GI50	13 nM
CCNCCCn1c2c(c3cc(OC)c(OC)cc3c1=O)C(=O)c1cc3c(nc1-2)OCO3	TC-71	cell growth or viability, MTS		72 h	IC50	122 nM
O=C(O)c1cn(C2CC2)c2cc(N3CCNCC3)c(F)cc2c1=O	Salmonella enterica	microbial growth	ATCC13311		MIC	4 µM
